Data set [1] relates to Escherichia coli. Nature of the data set: Bactericidal activity against Escherichia coli DH10beta harboring pHuLUC3 after 18 to 20 hrs by microdilution method. In kind it is functional. In short, it runs like this: (§1)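 EUCAST broth microdilution in LB broth. Inoculum prepared by direct colony suspension from 20–24 h LB agar (E. coli DH10β) or 5% sheep blood BHI agar (MRSA USA300) growth. Final inoculum 2×10^4 CFU/mL, 18–20 h aerobic at 37 °C, growth read on a plate reader, at least duplicate.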

For data set [2], the system named is Staphylococcus aureus. Nature of the data set: Antibacterial activity against methicillin-resistant Staphylococcus aureus USA300 after 18 to 20 hrs by microdilution method. In kind it is functional. In short, it runs like this: as §1
The subject of data set [3] is Escherichia coli. Nature of the data set: Antibacterial activity against Escherichia coli DH10beta harboring pHuLUC3 after 18 to 20 hrs by microdilution method. In kind it is functional. A digest of the protocol:
as §1
For orientation: In broth dilution the organism is exposed to a series of concentrations in liquid medium.

The test system of data set [4] is Mycolicibacterium smegmatis. As to the kind of experiment: Antimycobacterial activity against Mycobacterium smegmatis MC2 155 after 94 to 98 hrs by microdilution method. The data set is classed as functional. Conditions: str. MC2 155. In short, it runs like this: (§2)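 Microdilution in TSB broth. Inoculum from colonies grown 96 h on TSA, final 1×10^5 CFU/mL, aerobic 94–98 h at 37 °C, growth read on a plate reader, at least duplicate.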

The test system of data set [5] is Staphylococcus aureus. Nature of the data set: Bactericidal activity against methicillin-resistant Staphylococcus aureus USA300 after 18 to 20 hrs by microdilution method. The data set is classed as functional. A digest of the protocol: as §1
In the next data set the test system is Saccharomyces cerevisiae. Nature of the data set: Antibacterial activity against Saccharomyces cerevisiae after 18 to 20 hrs by microdilution method. In short, it runs like this: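 Microdilution in YEP broth against wild-type yeast grown on YEP agar. Final inoculum 1×10^5 CFU/mL. Read after 18–20 h aerobic incubation at 30 °C on plate reader, at least one duplicate.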

The subject of data set [6] is Mycolicibacterium smegmatis. Nature of the data set: Bactericidal activity against Mycobacterium smegmatis MC2 155 after 96 hrs by microdilution method. The data set is classed as functional. Particulars: str. MC2 155, 96 h. A digest of the protocol:
as §2

A short description of data set [7]: Stability of the compound in organic solvent. In kind it is physicochemical.
The nature of data set [8]: Stability of the compound in solid state. In kind it is physicochemical.
The nature of data set [9]: Stability of the compound in water. In kind it is physicochemical. Conditions: buffer.
Data set [10] is described as follows: Solubility of the compound in water. In kind it is physicochemical. Conditions: buffer.
Data set [11] has as its system Staphylococcus aureus. Nature of the data set: Antibacterial activity against methicillin-resistant Staphylococcus aureus USA300 by broth microdilution method.

Converted amounts (≈) assume the structure as drawn. A value given as a limit tells only on which side of the number the result lay.

What is called MBC is the lowest tested concentration that kills the bacteria rather than only halting them. A high value points to less potent killing. For the compound `O=C(c1ccncc1)N(/N=N/c1ccc([N+](=O)[O-])c(C(F)(F)F)c1)c1ccc([N+](=O)[O-])c(C(F)(F)F)c1`, the results for the minimum bactericidal concentration (MBC) (against Escherichia coli [1]; against Staphylococcus aureus [5]; in data set [6]) were 32 µg/mL (≈ 60.6 µM), 2 µg/mL (≈ 3.79 µM) and above 128 µg/mL, respectively. Moreover, the MIC in the data set on Staphylococcus aureus [2] was 2 µg/mL (≈ 3.79 µM); against Escherichia coli [3], 32 µg/mL (≈ 60.6 µM); in [4] it was 64 µg/mL (≈ 121 µM); with Saccharomyces cerevisiae, above 128 µg/mL.

Turning to `CCOC(=O)/C=C/[N+](CC)(CC)CC.O=[N+]([O-])c1ccc(/N=N/[N-]c2ccc([N+](=O)[O-])cc2C(F)(F)F)c(C(F)(F)F)c1`, the Stability result in [7], in [8] and in data set [9] was “Stable” in each case. Besides, the solubility entry in [10] is “Soluble”.

`O=C(c1ccncc1)N(/N=N/c1ccc([N+](=O)[O-])cc1Cl)c1ccc([N+](=O)[O-])cc1Cl`: the figures for the MBC (with Escherichia coli [1]; in the data set on Staphylococcus aureus [5]; in [6]) were 16 µg/mL (≈ 34.7 µM), 16 µg/mL (≈ 34.7 µM) and above 128 µg/mL, respectively. Also, the MIC against Staphylococcus aureus [2] was 16 µg/mL (≈ 34.7 µM); in the data set on Escherichia coli [3] it was 16 µg/mL (≈ 34.7 µM); in [4], 128 µg/mL (≈ 278 µM); against Saccharomyces cerevisiae, above 128 µg/mL.

For the compound `O=C(c1ccncc1)N(/N=N/c1ccc([N+](=O)[O-])cc1Br)c1ccc([N+](=O)[O-])cc1Br`, the MBC against Escherichia coli [1] is 32 µg/mL (≈ 58.2 µM); against Staphylococcus aureus [5], 32 µg/mL (≈ 58.2 µM); in data set [6], above 128 µg/mL. For the same compound, the MIC was 32 µg/mL (≈ 58.2 µM) with Staphylococcus aureus [2], 32 µg/mL (≈ 58.2 µM) against Escherichia coli [3], 128 µg/mL (≈ 233 µM) in data set [4] and above 128 µg/mL against Saccharomyces cerevisiae.

For `CC[N+](/C=C/C(=O)OC)(CC)CC.O=[N+]([O-])c1ccc(/N=N/[N-]c2ccc([N+](=O)[O-])cc2C(F)(F)F)c(C(F)(F)F)c1`, the Stability entry in data set [7], in data set [8] and in [9] was “Stable” in each case. Also, the solubility result in [10] was “Soluble”.

As for `CCN(CC)CC.O=[N+]([O-])c1ccc(/N=N/Nc2ccc([N+](=O)[O-])cc2C(F)(F)F)c(C(F)(F)F)c1`, the Stability result in data set [7], in [8] and in [9] was “Stable” throughout. In addition, in data set [10], the solubility entry is recorded as “Soluble”.

Take `O=C(N[C@H](CO)[C@H](O)c1ccc([N+](=O)[O-])cc1)C(Cl)Cl` [CHLORAMPHENICOL]: the MIC with Staphylococcus aureus [11] fell in the range of 4 to 32 µg/mL (≈ 12.4 to 99 µM).

As to `O=C(O)c1cn(C2CC2)c2cc(N3CCNCC3)c(F)cc2c1=O` [CIPROFLOXACIN], the MIC against Staphylococcus aureus [11] fell in the range of 0.125 to 64 µg/mL (≈ 0.377 to 193 µM).

In turn, `CCC[C@@H]1C[C@@H](C(=O)N[C@@H]([C@H]2O[C@H](SC)[C@H](O)[C@@H](O)[C@H]2O)[C@H](C)Cl)N(C)C1` [CLINDAMYCIN] showed an MIC against Staphylococcus aureus [11] of 0.125 to 64 µg/mL (≈ 0.294 to 151 µM).

Turning to `CC[C@H]1OC(=O)[C@H](C)[C@@H](O[C@H]2C[C@@](C)(OC)[C@@H](O)[C@H](C)O2)[C@H](C)[C@@H](O[C@@H]2O[C@H](C)C[C@H](N(C)C)[C@H]2O)[C@](C)(O)C[C@@H](C)C(=O)[C@H](C)[C@@H](O)[C@]1(C)O` [ERYTHROMYCIN], in the data set on Staphylococcus aureus [11], the MIC was 8 to 64 µg/mL (≈ 10.9 to 87.2 µM).

For `COc1c(N2CCNC(C)C2)c(F)cc2c(=O)c(C(=O)O)cn(C3CC3)c12` (stereo not drawn) [GATIFLOXACIN], the MIC in the data set on Staphylococcus aureus [11] is 0.5 to 4 µg/mL (≈ 1.33 to 10.7 µM).

As for `NC[C@H]1O[C@H](O[C@H]2[C@H](O)[C@@H](O[C@H]3O[C@H](CO)[C@@H](O)[C@H](N)[C@H]3O)[C@H](N)C[C@@H]2N)[C@H](O)[C@@H](O)[C@@H]1O` [KANAMYCIN], the MIC against Staphylococcus aureus [11] is above 64 µg/mL.

In the data set on Staphylococcus aureus [11], `C[C@H]1COc2c(N3CCN(C)CC3)c(F)cc3c(=O)c(C(=O)O)cn1c23.C[C@H]1COc2c(N3CCN(C)CC3)c(F)cc3c(=O)c(C(=O)O)cn1c23.O` [LEVOFLOXACIN] registered an MIC of 0.25 to 32 µg/mL.

In the data set with Staphylococcus aureus [11], `CC(=O)NC[C@H]1CN(c2ccc(N3CCOCC3)c(F)c2)C(=O)O1` [LINEZOLID] displayed an MIC of 2 to 4 µg/mL (≈ 5.93 to 11.9 µM).

The compound `C/C(=C\C(=O)OCCCCCCCCC(=O)O)C[C@@H]1OC[C@H](C[C@@H]2O[C@H]2[C@@H](C)[C@H](C)O)[C@@H](O)[C@H]1O` [MUPIROCIN] yielded an MIC in the data set with Staphylococcus aureus [11] of 0.5 to 64 µg/mL (≈ 0.999 to 128 µM).

For `NC[C@H]1O[C@H](O[C@H]2[C@H](O)[C@@H](O[C@H]3O[C@H](CO)[C@@H](O)[C@H](N)[C@H]3O)[C@H](N)C[C@@H]2N)[C@H](N)C[C@@H]1O` [TOBRAMYCIN], the MIC against Staphylococcus aureus [11] fell in the range of 0.5 to 2 µg/mL (≈ 1.07 to 4.28 µM).

These data come from ChEMBL document CHEMBL3994613, “Diaryltriazenes as antibacterial agents against methicillin resistant Staphylococcus aureus (MRSA) and Mycobacterium smegmatis” (Eur J Med Chem, 2017).
